Consider 13 compounds from ChEMBL document CHEMBL1123878, “Potential antitumor agents. 50. In vivo solid-tumor activity of derivatives of N-[2-(dimethylamino)ethyl]acridine-4-carboxamide” (J Med Chem, 1987).

A short description of data set [1]: Lipophilicity index (Rm) (HPLC). The class given is physicochemical.
Data set [2] relates to L1210. Briefly: Inhibition murine leukemia L1210 cell growth in culture. Format: functional, cell-based. As to conditions: Mus musculus. Summed up: (§1)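 IC50 is the drug concentration, in nM, that inhibits growth of the cultured cell line by 50%.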
Data set [3] can be described thus: Selectivity ratio of IC50 of HCT to IC50 of L1210 cell lines. The class given is functional.
Data set [4] is described as follows: Base strength is expressed as pKa, determined in water at 25 degrees Centigrade by spectrophotometric method. Format: physicochemical.
For data set [5], the system named is HCT-8. Briefly: Inhibition of human colon tumor (HCT-8) cell growth in culture. The class given is functional, cell-based. Summed up: as §1
Data set [6] has as its system Lewis lung carcinoma cell line. Put plainly: (§2) Percentage increase in life span of tumor bearing animals compared to non treated, tumor-bearing controls when treated at the optimal dose of 100 mg/kg/day intraperitoneally. The class given is functional. As to conditions: Mus musculus, ip, route intraperitoneal.
The subject of data set [7] is P388. Briefly: (§3) Percentage increase in life span of tumor bearing animals compared to non treated, tumor-bearing controls when treated at the optimal dose of 150 mg/kg/day intraperitoneally. Format: functional. As to conditions: Mus musculus, P388, ip; route intraperitoneal.
The test system of data set [8] is Lewis lung carcinoma cell line. Described as §3. As to conditions: Mus musculus, ip, route intraperitoneal. Format: functional.
Data set [9] has as its system P388. The description is as §2. Format: functional. The following applies: Mus musculus, P388, ip; route intraperitoneal.

By IC50 is commonly meant the concentration at which inhibition is half-maximal. In general, pKa refers to the negative logarithm of the acid dissociation constant. A higher pKa goes with a weaker acid or stronger base. For orientation: ILS means how much longer treated animals lived than controls. A lower ILS goes with little gain in survival. `COc1ccc2cc3cccc(C(=O)NCCN(C)C)c3nc2c1.Cl.Cl`: the Rm in data set [1] is on record as -0.47. For the same compound, the IC50 was determined as 210 nM in [2] and 470 nM in data set [5]. In addition, in [3], the Ratio is reported as 2.2. In [4], this compound had a pKa of 4.59. The increase in lifespan (ILS) at 100 mg/kg/day in [6] worked out at 85%.

On to `CN(C)CCCNC(=O)c1cccc2cc3ccccc3nc12.Cl.Cl`, for which the Rm in data set [1] is given as -0.1. In addition, the increase in lifespan (ILS) at 150 mg/kg/day in data set [7] came to 118%; in data set [8], 84%. Besides, the values for the IC50 in [2] and in [5] were 370 nM and 2900 nM, respectively. The Ratio in [3] turned out to be 7.8.

In [1], `CCN(CC)CCNC(=O)c1cccc2cc3ccccc3nc12.Cl.Cl` came in with a Rm of 0.17. The figures for the ILS at 150 mg/kg/day in data set [7] and in data set [8] were 61% and 62%, respectively. This compound also registered an IC50 in data set [2] of 630 nM.

For the compound `Cc1cc(C(=O)NCCN(C)C)c2nc3ccccc3cc2c1.Cl.Cl`, the Rm in [1] is -0.04. In data set [8], the increase in life span (ILS) at 150 mg/kg/day turned out to be 33%. The results for the IC50 in data set [2] and in data set [5] were 130 nM and 657 nM, respectively. The Ratio in data set [3] was 5.1. Further, the ILS at 100 mg/kg/day in data set [9] was 120%.

For `CN(C)CCNC(=O)c1cc(Cl)cc2cc3ccccc3nc12.Cl.Cl`, in data set [1], the Rm turned out to be 0.03. The IC50 in data set [2] was found to be 31 nM; in data set [5], 440 nM. Also, the Ratio in [3] was found to be 14.2. Also, the ILS at 100 mg/kg/day in [9] came out at 62%; in data set [6] it was 219%.

In turn, `Cc1ccc(C(=O)NCCN(C)C)c2nc3ccccc3cc12.Cl.Cl` displayed a Rm in data set [1] of 0.1. Moreover, the IC50 in [2] was found to be 37 nM; in data set [5], 400 nM. For the same compound, the Ratio in [3] turned out to be 10.8. Besides, the ILS at 100 mg/kg/day in data set [9] stood at 71%.

Regarding `CN(C)CCNC(=O)c1ccc(Cl)c2cc3ccccc3nc12.Cl.Cl`, the Rm in [1] was 0.04. Also, the half-maximal inhibitory concentration (IC50) in [2] came to 33 nM; in data set [5], 370 nM. The Ratio in [3] is reported as 11.2. For the same compound, the ILS at 100 mg/kg/day in [9] was determined as 110%; in [6] it was 120%.

On to `CN(C)CCNC(=O)c1cccc2cc3cc(Cl)ccc3nc12.Cl.Cl`, for which, in data set [1], the Rm was -0.03. Also, the values for the 50% inhibitory concentration (IC50) in [2] and in data set [5] were 250 nM and 610 nM, respectively. The Ratio in data set [3] is reported as 2.4. Moreover, the ILS at 100 mg/kg/day in data set [9] turned out to be 106%; in [6], 94%.

Compound `Cc1ccc2nc3c(C(=O)NCCN(C)C)cccc3cc2c1.Cl.Cl` came in with a Rm in data set [1] of -0.05. In data set [8], this compound came in with an ILS at 150 mg/kg/day of 85%. Also, the half-maximal inhibitory concentration (IC50) in data set [2] came to 200 nM; in data set [5] it was 1240 nM. Moreover, the Ratio in data set [3] came out at 6.2. This compound came in with an ILS at 100 mg/kg/day in [9] of 68%.

Consider `COc1cc(C(=O)NCCN(C)C)c2nc3ccccc3cc2c1.Cl.Cl`, for which the Rm in [1] is given as -0.13. The IC50 in data set [2] was found to be 30 nM; in [5], 720 nM. Besides, the Ratio in data set [3] is reported as 24. In data set [4], this compound showed a pKa of 3.34. The ILS at 100 mg/kg/day in [9] was determined as 99%; in data set [6], 105%.

`COc1ccc2nc3c(C(=O)NCCN(C)C)cccc3cc2c1.Cl.Cl`: the Rm in [1] was -0.22. Further, the values for the ILS at 150 mg/kg/day in data set [7] and in data set [8] were 91% and 46%, respectively. The IC50 came to 640 nM in data set [2] and 1700 nM in data set [5]. Further, the Ratio in [3] came out at 2.7. The compound further gave a pKa in data set [4] of 3.54.

As for `COc1cccc2nc3c(C(=O)NCCN(C)C)cccc3cc12.Cl`, the Rm in data set [1] is given as -0.12. Besides, the IC50 in data set [2] was 58 nM; in data set [5] it was 520 nM. Also, the Ratio in data set [3] amounted to 9. For the same compound, in data set [4], the pKa was determined as 3.82. Moreover, the results for the ILS at 100 mg/kg/day in data set [9] and in [6] were 128% and 66%, respectively.

The compound `CN(C)CCCCNC(=O)c1cccc2cc3ccccc3nc12.Cl` had a Rm in [1] of 0.01. Besides, the IC50 was 160 nM in data set [2] and 930 nM in [5]. In addition, the Ratio in [3] is given as 5.8. In addition, the ILS at 100 mg/kg/day in data set [9] worked out at 143%; in data set [6] it was 100%.
